Assay outcomes as filed in PubChem.
An excerpt weighted towards active compounds, which were near 2% of everything screened.
MLLE-PAM2 inh = inhibitors of PABP1 MLLE–PAM2 peptide binding, primary screen, biochemical, fluorescence polarization, FITC-PAM2, GST-MLLE | Polyadenylate-binding protein 1 (Homo sapiens), P11940 | inhibition, % at 20 µM | hit rate 0.36% among 360,000 | AID 588489, 2011; in the data active = inhibition above about 35%, passing the limit was not always enough;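 note: plate controls were DMSO wells with GST-MLLE for no effect and wells lacking GST-MLLE protein for full effect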
Target sequence (P11940 whole entry, looked up): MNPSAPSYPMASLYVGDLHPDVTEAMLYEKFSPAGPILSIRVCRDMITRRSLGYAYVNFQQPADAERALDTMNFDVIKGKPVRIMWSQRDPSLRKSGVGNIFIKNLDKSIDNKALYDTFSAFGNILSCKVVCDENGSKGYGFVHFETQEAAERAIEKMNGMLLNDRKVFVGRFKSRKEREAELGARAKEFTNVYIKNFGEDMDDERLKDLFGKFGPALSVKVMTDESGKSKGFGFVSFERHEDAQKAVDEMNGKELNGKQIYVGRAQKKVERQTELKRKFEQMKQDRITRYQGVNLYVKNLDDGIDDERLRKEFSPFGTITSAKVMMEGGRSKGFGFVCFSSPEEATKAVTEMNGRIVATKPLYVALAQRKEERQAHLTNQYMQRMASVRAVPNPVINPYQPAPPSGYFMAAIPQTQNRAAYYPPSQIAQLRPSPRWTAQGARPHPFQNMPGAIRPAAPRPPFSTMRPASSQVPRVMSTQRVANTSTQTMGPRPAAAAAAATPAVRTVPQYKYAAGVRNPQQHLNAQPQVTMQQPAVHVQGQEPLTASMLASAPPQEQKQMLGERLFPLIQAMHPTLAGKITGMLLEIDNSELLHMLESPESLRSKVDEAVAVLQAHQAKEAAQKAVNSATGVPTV
HCV core dimer = inhibitors of HCV core protein dimerization, primary screen, biochemical, TR-FRET, high-throughput. TR-FRET GST/Flag-core106 dimerization, 1536-well. inhibition, % at 5 µM. hit rate 0.33% among 300,000. AID 1899, 2009;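 active = inhibition above the mean of all tested compounds plus 3 SD, set per screening campaign, cut at about 45% in these data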
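System: GST/Flag-tagged HCV core106 proteins. Incubation: compound-protein-antibody incubation 4 h at 22.5 °C. Technique: HTRF with 340 nm excitation, 617/671 nm emission. Medium: KF-containing HEPES buffer, pH 7.45, DTT, CHAPS, BSA. Read-out: inhibition (%) from 671 over 617 nm ratio. Also added: Eu(K)-anti-GST 90 ng/mL plus XL665-anti-Flag 1 µg/mL.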
FID counter = compounds displacing fluorescent DNA intercalator, primary screen, artefact control for HCV NS3 helicase inhibitor project, biochemical, FID fluorescence. DNA fluorescent intercalator displacement. inhibition, % at 7.9 µM. hit rate 0.17% among 290,000. AID 1845, 2009; in the data active = inhibition above about 37%;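 note: 0% = vehicle and 100% = reference compound; higher means more ethidium bromide displaced from hairpin DNA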
PABP FP inh = PABP poly(A) RNA binding inhibitors, primary screen, biochemical, fluorescence polarization, uHTS. Polyadenylate-binding protein 1 (Homo sapiens), P11940. inhibition, % at 35 µM. hit rate 1% among 290,000;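 note: calls also rest on retests at 20 µM and on dose response follow-up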
eIF4H inh = human eIF4H binding inhibitors, primary screen, translation initiation inhibitor project, biochemical, uHTS, fluorescence polarization; eIF4H fluorescence polarization binding assay; hit rate 0.94% among 290,000; Eukaryotic translation initiation factor 4H (Homo sapiens), Q15056; inhibition, % at 35 µM;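 note: calls also rest on retests at 20 µM and on dose response follow-up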
HCV NS3 hel inh = inhibitors of HCV NS3 helicase, primary screen, biochemical, Cy5 molecular beacon fluorescence. NS3 helicase DNA unwinding. inhibition, % at 10.9 µM. hit rate 0.56% among 290,000. Hepatitis C virus NS3 helicase;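 active = inhibition above the mean of all tested compounds plus 3 SD, set per campaign, cut at about 35% in these data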;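 note: 0% = DMSO wells and 100% = thioflavine S control wells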
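System: HCV NS3 helicase fragment; control set: DMSO and thioflavine S; technique: Cy5 fluorescence at 0 and 60 min, beacon hairpin quenching; reagent: beacon DNA duplex substrate plus ATP; replicates: singlicate; schedule: 1 h reaction at 25 °C, ATP-initiated; medium: MOPS buffer pH 6.5 with MgCl2, DTT, Tween20, BSA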
* marks the source's active call; other numbers are inactive results; u = inconclusive; x = no result shown; + = active, no number; ! = not confirmed by another sample. Unless noted, the rule behind the calls is not given here.

SMILES	MLLE-PAM2 inh	HCV core dimer	FID counter	PABP FP inh	eIF4H inh	HCV NS3 hel inh
CCOC(=O)c1sc(=S)n(-c2ccc(F)c(F)c2)c1N	35	1	3	-5	-4	1
Cc1cc2cc(CNC(=O)Cc3ccc([N+](=O)[O-])cc3)ccc2[nH]1	9	11	6	-3	8	-4
CCn1c(=O)n(C)c2c(=O)n(C)c(=O)n(C)c21	11	x	x	x	x	x
COc1ccc(Cc2c(O)nc(SCC(=O)NC34CC5CC(CC(C5)C3)C4)[nH]c2=O)cc1	41*!	9	-43	4	-4	7
CCOC(=O)Cc1cc(=O)c2c(=O)n(-c3ccccc3)[nH]c2[nH]1	-8	-8	-14	54*	6.0*	20
O=C(CCN1C(=O)/C(=C\c2ccco2)SC1=S)Nc1ccc(C(=O)O)c(O)c1	-8	4	5	x	x	26
NC(=O)CC1(c2ccccc2)CCCCC1	5	x	x	x	x	x
C=CCn1c(SCC(=O)NC2CCCC2)nc2scc(-c3ccco3)c2c1=O	0	55*	-17	26*	71*	25
O=C(CSc1nc2ccccc2s1)CSc1nc2ccccc2s1	0	4	-9	26	18	25
CN(C)CCCN1C(=O)c2cccc3c(Br)ccc(c23)C1=O	57*	-5	13	5	31	14
CC1(C)OC(=O)C(=Cc2ccc(-c3ccc(Cl)c(C(=O)O)c3)o2)C(=O)O1	13	13	-2	-6	36	29
CCCCN1C(=O)Cc2c1nc(N)c1c(N)nc(N(CCC)CCC)c(C#N)c21	14	24	-6	13	10	-10
O=C(COC(=O)c1ccc2c(c1)OCO2)Nc1nc(-c2ccccc2)cs1	-2	26	-2	61*	2	-5
O=C(Nc1nnc(SCc2ccccn2)s1)C1CC(=O)N(c2ccc(F)cc2)C1 (stereo unspecified)	-42	55*	-35	7	3	27
Cc1cc(C)c(O)c(CN(C)Cc2cc(Cl)cc(Cl)c2O)c1	-1	x	x	x	x	x
Cc1sc2nc(COC(=O)c3ccc(N4CCCC4)c([N+](=O)[O-])c3)[nH]c(=O)c2c1C	-84	40	-4	1.7*	u	15
Cc1cc(C)cc(-n2c(SCC(=O)Nc3cccc(S(=O)(=O)NC4=NCCCCC4)c3)nc3ccccc3c2=O)c1	-12	26	-30	97*	+	1
CC(C)c1cc(C(=O)OCC(=O)NC2CCS(=O)(=O)C2)c(O)c(C(C)C)c1 (stereo unspecified)	-15	x	x	x	x	x
Cc1ccc(S(=O)(=O)N(C)C)cc1NC(=O)COC(=O)c1ccc2c(c1)OCO2	-16	-5	-9	-2	-4	-6
O=C(/C=C/c1ccco1)c1cccnc1	2	5	-9	27*	56*	7
C=C(C)C(=O)N1CC2(CC(c3cccc(NC(=O)/C=C\C=C/C)c3)=NO2)C[C@H]1C(N)=O (stereo partly specified)	17	56*	x	-1	-9	x
NC(=O)COc1ccc(-n2cnnn2)cc1	2	46*	1	1	92*	-16
O=C(CC12CC3CC(CC(Br)(C3)C1)C2)NC1=NCCS1	4	4	-30	2	-7	3
N#Cc1sc2nc(-c3cccs3)cc(-c3ccc(F)cc3)c2c1N	10	-17	-7	2	6	2
Cc1ccc2oc(-c3cccc(NC(=S)NC(=O)c4cccs4)c3)nc2c1	33	-1	-1	5	-2	3
SMILES	MLLE-PAM2 inh	HCV core dimer	FID counter	PABP FP inh	eIF4H inh	HCV NS3 hel inh
COc1cc(C(=O)NNC(=O)CNC(=O)c2ccc(Br)o2)cc(OC)c1OC	-4	0	-10	7	0	7
O=C1OC2C(O)COC23OC(O)CCC13O (stereo unspecified)	-12	x	x	x	x	x
CCN(CC(=O)N1CCOCC1)S(=O)(=O)c1cc(Cl)ccc1Cl	-5	1	-4	-2	-3	-4
Cc1noc(/C=C/c2ccco2)c1S(=O)(=O)N1CCC(C(=O)N2CCc3ccccc3C2)CC1	-23	48*	-41	-10	66	16
CC(C)C[C@H]1CNC(=O)C(=O)N1CC1CCN(CC2CCC(C)CC2)CC1 (stereo partly specified)	4	x	x	x	x	x
Cc1cc(C(=O)Nc2sccc2C#N)c2ccccc2n1	-59	33	-15	22*	61	9
CC(=O)c1ccc(OCC(O)CN2CCN(S(=O)(=O)c3c(C)c(C)cc(C)c3C)CC2)cc1 (stereo unspecified)	-6	-6	-26	3	-11	-20
Cc1ccc(C(=O)N/N=C/c2cccc(OC(=O)/C=C/c3ccco3)c2)cn1	2	33	-19	55	86*	10
Cc1ccc(C)c(N(C(=O)c2ccco2)C(C(=O)NC2CCCC2)c2ccco2)c1 (stereo unspecified)	7	0	-36	3	19	0
COc1ccccc1NC(=O)c1cnc(SCC(=O)NCC2CCCO2)n(C)c1=O (stereo unspecified)	20	3	x	x	x	x
CCOC(=O)c1nnn(-c2nonc2N)c1COc1ccccc1	-11	0	4	112*	31	1
Cc1ccc2nc3sc(C(=O)Nc4c(C)[nH]c(=O)[nH]c4=O)c(N)c3cc2c1	-1	-33	6	-6	14	-2
CCOC(=O)c1c(C)[nH]c(C(=O)N/N=C\c2ccccc2O)c1C	8	0	-8	59*	14	21
Cc1cc(C)cc(NC(=O)c2sc3nc(C)cc(C)c3c2N)c1	25	5	-12	-4	-3	6
Fc1cccc2sc(Nc3nnc(-c4ccco4)o3)nc12	-1	-6	-12	+	61*	14
CC1CCN(c2nc3c(c(=O)[nH]c(=O)n3C)n2CC(C)CSc2nnnn2-c2ccccc2)CC1 (stereo unspecified)	-8	12	2	69*	5	1
CN(CC(=O)Nc1ccc(F)cc1)C(=O)c1cc(-c2ccco2)nc2ccccc12	-69	50*	x	x	x	x
COCCN1C[C@@H](CO)O[C@@H](n2cnc3c(NCCCO)ncnc32)C1	1	x	x	x	x	x
O=c1cc(N2CCc3ccccc3C2)[nH]c(=O)n1-c1ccccc1Cl	3	2	-9	-12	13	2
CCc1nnc(NS(=O)(=O)c2ccc(N/C=C/C(=O)c3ccc(OC)cc3)cc2)s1	-4	18	-29	15	2	22
